# Measured values from ChEMBL document CHEMBL1154000, “Modified low molecular weight cyclic peptides as mimetics of BDNF with improved potency, proteolytic stability and transmembrane passage in vitro” (Bioorg Med Chem, 2009).
# Legend:
# [1] = Increase in neuronal survival in embryonic chick dorsal root ganglion sensory neurons at 10 uM to 10 nM after 48 hrs relative to BDNF; format: functional, Gallus gallus, DRG neuron
# Method in brief: (§1)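 Primary embryonic chick DRG sensory neuron cultures. Peptides tested in log10 increments, with surviving neurons counted after 48 h. Triplicate well counts averaged and normalised between BDNF positive (100%) and negative (0%) controls. Data given as mean ± SEM, n = 3–4. pEC20BDNF is the negative log10 of the concentration giving 20% of the BDNF survival response.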
# [2] = Increase in neuronal survival in embryonic chick dorsal root ganglion sensory neurons assessed as normalized neuronal survival response equivalent to 20% for BDNF after 48 hrs; format: functional, Gallus gallus, DRG neuron; method in brief: as §1
# [3] = Increase in neuronal survival in embryonic chick dorsal root ganglion sensory neurons at 10 uM to 0.1 nM after 48 hrs relative to BDNF; format: functional, Gallus gallus, DRG neuron; conditions: in the assay text read “at 100 uM” for “at 10 uM to 0.1 nM”; method in brief: as §1
# Plasma = experiment: (§2) Stability in mouse plasma assessed as degradation; format: ADME, cell-free
# Method in brief: (§3)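 Peptide (0.2 mg) incubated at 37 °C in single-mouse plasma diluted 50% in PBS, sampled over 24 h. Each aliquot put on ice, treated with lysine (1000 equiv) to displace protein binding, then MeCN to precipitate proteins, centrifuged at 4 °C and diluted for HPLC. Peak areas taken as ratio to 4-isopropylbenzyl alcohol internal standard, as % of t = 0; three experiments.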
# [4] = Apparent permeability across apical to basolateral side in human Caco-2 cells at 200 uM after 150 mins; format: ADME, cell-based
# Method in brief: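 Caco-2 cells (passage 82–96) grown 24–25 days on polycarbonate Transwell supports (0.45 µm pore, 1.13 cm²). Basolateral samples taken every 30 min for 150 min with buffer replacement. Samples acetylated, lyophilised, redissolved in 2% TFA and centrifuged; bis-acetylated peptide quantified by LCMS. Papp given as mean ± SEM from 3–4 monolayers.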
# [5] = Increase in neuronal survival in embryonic chick dorsal root ganglion sensory neurons at 10 uM to 0.1 nM after 48 hrs relative to BDNF
# [6] = Stability in mouse plasma assessed as half life at 0.2 mg; format: ADME, cell-free; method in brief: as §3
# [7] = Increase in neuronal survival in embryonic chick dorsal root ganglion sensory neurons at 0.1 uM after 48 hrs relative to BDNF; format: functional, Gallus gallus, DRG neuron; conditions: in the assay text read “0.01 uM” for “0.1 uM”; method in brief: as §1
# [8] = as §2; format: ADME, cell-free; conditions: read-out: Activity; method in brief: as §3
Structure (SMILES),Activity [1] [%],Activity [2],Activity [3] [%],Activity (Plasma),"Papp A→B at 2.5 h, 200 µM [4] [×10⁻⁶ cm/s]",Activity [5] [%],half-life [6] [h],Activity [7] [%],metabolised [8] [%]
N=C(N)NCCC[C@@H]1NC(=O)[C@H](CCCCN)NC(=O)[C@H](CCCCN)NC(=O)[C@H](CCCCN)NC(=O)[C@H]2CCCN2C1=O,60.9,7.5,,,,,,,
C[C@@H]1NC(=O)[C@H]2CCCN2C(=O)[C@H](CCCNC(=N)N)NC(=O)[C@H](CCCCN)NC(=O)[C@H](CCCCN)NC1=O,,7.3,67.7,Stable,0.642,37.3,> 24,,
CCCCC(=O)NCCCC[C@@H]1NC(=O)[C@H]2CCCN2C(=O)[C@H](CCCNC(=N)N)NC(=O)[C@H](CCCCN)NC(=O)[C@H](CCCCN)NC1=O,39.4,7.7,,,0.929,,,,
N=C(N)NCCC[C@@H]1NC(=O)[C@H](CCCCN)NC(=O)[C@H](CCCCN)NC(=O)[C@H](Cc2ccccc2)NC(=O)[C@H]2CCCN2C1=O,21.8,5.3,,,,,,,
CCCCCCCCCCCCCCCC(=O)NCCCC[C@@H]1NC(=O)[C@H]2CCCN2C(=O)[C@H](CCCNC(=N)N)NC(=O)[C@H](CCCCN)NC(=O)[C@H](CCCCN)NC1=O,49.4,9.1,,,,,,28.4,
CCCC[C@@H]1NC(=O)[C@H]2CCCN2C(=O)[C@H](CCCNC(=N)N)NC(=O)[C@H](CCCCN)NC(=O)[C@H](CCCCN)NC1=O,36.2,6.2,,,0.288,,,,
CCCCCCCC(=O)NCCCC[C@@H]1NC(=O)[C@H]2CCCN2C(=O)[C@H](CCCNC(=N)N)NC(=O)[C@H](CCCCN)NC(=O)[C@H](CCCCN)NC1=O,38.7,7.5,,,0.922,,> 24,,20
